Assay [1] can be described thus: Her2 expression decrease, cell viability multiplex – SKBR3 breast tumor cells, AlphaScreen, ATP viability, primary screen (AID 461).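 As to Her2 level: lower value means less Her2 protein in the cells.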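 As to viability: percent of carrier control wells set as 100% viability.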 The note with it: SKBR3 Her2 protein level, 18-24 h, measured here: SKBR3 viability, ATP luminescence, at 10 µM. A general note: Bead proximity is the source of the signal in Alpha formats.
The target of assay [2] is Receptor tyrosine-protein kinase erbB-2 (Homo sapiens) (UniProt P04626). The description is as above. To be noted: 18-24 h, at 10 µM, stronger effect = lower value.
Receptor tyrosine-protein kinase erbB-2 (Homo sapiens), sequence (P04626 whole entry, looked up): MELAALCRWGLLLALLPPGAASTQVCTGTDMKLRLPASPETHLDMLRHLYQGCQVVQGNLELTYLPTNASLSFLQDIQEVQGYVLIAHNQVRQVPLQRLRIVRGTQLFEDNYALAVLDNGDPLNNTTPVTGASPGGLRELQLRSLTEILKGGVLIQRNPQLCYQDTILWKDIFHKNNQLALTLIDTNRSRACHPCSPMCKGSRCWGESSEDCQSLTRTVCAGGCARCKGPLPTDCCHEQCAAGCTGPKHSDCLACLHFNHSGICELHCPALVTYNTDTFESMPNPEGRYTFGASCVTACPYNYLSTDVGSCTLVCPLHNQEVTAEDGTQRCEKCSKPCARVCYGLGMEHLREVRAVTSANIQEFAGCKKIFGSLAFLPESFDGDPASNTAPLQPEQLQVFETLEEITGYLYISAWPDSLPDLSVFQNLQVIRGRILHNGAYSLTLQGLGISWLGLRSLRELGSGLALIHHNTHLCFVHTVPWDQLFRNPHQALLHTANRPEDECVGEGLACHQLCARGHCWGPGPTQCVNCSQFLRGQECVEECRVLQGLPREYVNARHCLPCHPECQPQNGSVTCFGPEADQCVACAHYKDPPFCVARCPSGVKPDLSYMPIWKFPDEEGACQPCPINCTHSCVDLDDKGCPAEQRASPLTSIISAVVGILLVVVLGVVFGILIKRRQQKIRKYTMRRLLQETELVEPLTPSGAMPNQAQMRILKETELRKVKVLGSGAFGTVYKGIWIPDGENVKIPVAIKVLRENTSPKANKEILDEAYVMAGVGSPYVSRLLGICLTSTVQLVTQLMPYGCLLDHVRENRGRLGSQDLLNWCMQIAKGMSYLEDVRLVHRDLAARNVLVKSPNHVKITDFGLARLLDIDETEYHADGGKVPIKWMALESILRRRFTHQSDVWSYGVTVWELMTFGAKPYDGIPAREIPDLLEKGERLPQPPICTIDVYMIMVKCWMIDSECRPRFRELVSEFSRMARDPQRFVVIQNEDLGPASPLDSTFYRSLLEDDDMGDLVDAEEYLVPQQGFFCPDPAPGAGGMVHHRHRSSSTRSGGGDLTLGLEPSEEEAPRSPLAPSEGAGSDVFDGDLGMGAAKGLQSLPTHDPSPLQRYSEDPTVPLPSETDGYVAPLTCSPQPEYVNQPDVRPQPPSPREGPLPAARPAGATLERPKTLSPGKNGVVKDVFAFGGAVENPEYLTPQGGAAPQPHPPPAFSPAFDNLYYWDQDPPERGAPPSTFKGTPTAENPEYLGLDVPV
Assay [3] in a line: reduced viability of SK-BR-3 breast cancer cells – cell-based, 24 h, human, pilot screen (AID 572;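 active = viability at or below 10% of carrier control in both of two separate runs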;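 also: compound exposure lasted between 18 and 24 h rather than exactly 24 h; 100% = carrier-treated control wells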). To be noted: SK-BR-3 viability, CellTiter-Glo luminescence, at 10 µM, stronger effect = lower value. In general terms: In ATP-based viability assays light output follows the ATP content of the culture.
Assay [4] is described as follows: HUVEC growth inhibition – cell-based, human, primary screen (AID 575;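 active = viability at or below 30% in both replicate assays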;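 also: 100% = median of untreated cell wells with 0.1% DMSO on each plate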). The note with it: HUVEC proliferation, CellTiter-Glo luminescence, 72 h; at 10 µM; stronger effect = lower value. In a few lines: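 Assay system: primary human umbilical vein endothelial cells / Buffer or medium: endothelial basal medium with 2% FBS plus growth supplements / Compound dosing: one dose, 10 µM final, 0.1% DMSO / Timing: 72 h treatment at 37 °C / Signal: CTG luminescence / Benchmarks: 32 DMSO-only cell-control wells (high), 32 MePR drug-control wells (low) per plate / Plate: collagen-coated 384-well format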

Assay [5] is described as follows: H69AR cell proliferation blockers – human, duplicate replicates, primary screen (AID 580;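 active = viability at or under a set limit in both replicates, limit being median viability minus 3 SD, cut at about 48% in these data, passing the limit was not always enough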;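 also: 100% = mean luminescence of untreated wells and 0% = no signal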). The note with it: H69AR lung tumor cells viability, ATP luminescence, 72 h; at 10 µM; stronger effect = lower value.
Assay [6] is described as follows: MRP1 drug-resistance reversers in H69AR cells – cell-based, doxorubicin co-treatment, pilot screen (AID 601;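 active = viability loss from added drug above about 55%, and viability with drug at most 40%, in both replicates, limit read from the data, passing the limit was not always enough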). To be noted: CellTiter-Glo, 72 h, at 10 µM; for differential viability (reversal): stronger effect = higher value.
Assay [7] is described as follows: yeast transport mutant growth inhibition pilot in 384-well plates, post-Golgi transport modulator project (AID 636; in the data active = inhibition above about 31%). To be noted: absorbance 615 nm, about 18 h, stronger effect = higher value.
A short description of assay [8]: growth suppression of yeast trafficking mutant, preliminary HTS, modulators of trafficking downstream of Golgi apparatus project, 1536-format plate, OD 615 nm (AID 637; in the data active = inhibition above about 30%). The note with it: yeast transport mutant growth, absorbance 615 nm, 18 h; stronger effect = higher value.
Where [9] appears, read: H69AR cells + 2 uM doxorubicin, measured here: viability with 2 uM doxorubicin, stronger effect = lower value.
Where [10] appears, read: H69AR cells, compound alone cytotoxicity.

Active and inactive are the calls of the source.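 The calls were made as follows, unless noted: active = Her2 level under about 52% in both replicate screens, with viability over 70% of control (limit read from the data); inconclusive = Her2 under the limit in one screen only, or viability under 70%; inactive = Her2 level above the set limit.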

By viability is commonly meant a read-out of living cells in per cent, often relative to untreated cells. One may read the inhibition as the drop in the measured response relative to a control, in per cent.

In the case of `CCOP(=O)(c1ccc(N(C)C)cc1)C(O)c1cc(OC)c(OC)c(OC)c1` (stereo not given), the viability was 76.5% in assay [1]; 76.5% (inactive) in assay [3]; 80.6% (inactive) in assay [4]; 87.4% (inactive) in assay [5]; 87.4% in assay [6] (setting [9]); 87.4% in assay [6] (setting [10]). The Her2 level in assay [2] was 80% (inactive). Further, the differential viability (reversal) in assay [6] (H69AR cells + 2 uM doxorubicin) was -0.05% (inactive). Also, the figures for the inhibition in assay [7] and in assay [8] were -3.68% (inactive) and -2.38% (inactive), respectively.
For `C=CCC(NCc1ccco1)c1ccc(OC)cc1OC` (stereo not given), the viability is 96% in assay [1]; 96% (inactive) in assay [3]; 99.1% (inactive) in assay [4]; 93% (inactive) in assay [5]; 85.3% in assay [6] (setting [9]); 93% in assay [6] (setting [10]). For the same molecule, the Her2 level in assay [2] was 98.5% (inactive). Further, in assay [6] (H69AR cells + 2 uM doxorubicin), the differential viability (reversal) is 7.67% (inactive). The inhibition in assay [7] is -4.08% (inactive); in assay [8], 0.36% (inactive).
Consider `CCc1[nH]nc2c1C(c1ccncc1)C(C#N)=C(N)O2` (stereo not given), for which the viability in assay [1] was 108%; in assay [3], 108% (inactive); in assay [4] it was 106% (inactive); in assay [5], 95.9% (inactive); in assay [6] (setting [9]), 99.8%; in assay [6] (setting [10]), 95.9%. For the same molecule, the Her2 level in assay [2] was 112% (inactive). Besides, the differential viability (reversal) in assay [6] (H69AR cells + 2 uM doxorubicin) is -3.88% (inactive). The inhibition was -4.46% (inactive) in assay [7] and -4.92% (inactive) in assay [8].
Regarding `O=C(CCn1nc(-c2ccccc2)ccc1=O)N1CCCC1`, the viability in assay [1] was 97%; in assay [3] it was 97% (inactive); in assay [4], 114% (inactive); in assay [5], 94.4% (inactive); in assay [6] (setting [9]) it was 94.9%; in assay [6] (setting [10]), 94.4%. Also, the Her2 level in assay [2] was 96% (inactive). Moreover, the differential viability (reversal) in assay [6] (H69AR cells + 2 uM doxorubicin) was -0.505% (inactive). The inhibition in assay [7] was -4.74% (inactive); in assay [8] it was 0.48% (inactive).
With `CCOc1ccc(C(=O)N2CCC(C(=O)c3ccc4c(c3)OCCO4)CC2)cc1`, the viability in assay [1] is 84.5%; in assay [3] it was 84.5% (inactive); in assay [4] it was 77.8% (inactive); in assay [5], 86.3% (inactive); in assay [6] (setting [9]), 86.1%; in assay [6] (setting [10]), 86.3%. The Her2 level in assay [2] was 79.5% (inactive). For the same molecule, the differential viability (reversal) in assay [6] (H69AR cells + 2 uM doxorubicin) is 0.19% (inactive). The inhibition in assay [7] is -4.61% (inactive); in assay [8], -6.91% (inactive).
With `Cc1cc(C(=O)O)ccc1-n1c(C)ccc1C`, the viability in assay [1] was 100%; in assay [3] it was 100% (inactive); in assay [4], 89.6% (inactive); in assay [5], 93.2% (inactive); in assay [6] (setting [9]), 91.8%; in assay [6] (setting [10]), 93.2%. The Her2 level in assay [2] was 92% (inactive). Moreover, the differential viability (reversal) in assay [6] (H69AR cells + 2 uM doxorubicin) was 1.35% (inactive). Also, the inhibition in assay [7] was 1.32% (inactive); in assay [8], -4.52% (inactive).
On to `CN(C)CCCN1C(=O)C(=O)/C(=C(/O)c2ccncc2)C1c1cccc(Br)c1` (stereo not given), for which the viability was 90.5% in assay [1]; 90.5% (inactive) in assay [3]; 118% (inactive) in assay [4]; 94.5% (inactive) in assay [5]; 89.3% in assay [6] (setting [9]); 94.5% in assay [6] (setting [10]). Also, in assay [2], the Her2 level is 97% (inactive). For the same molecule, the differential viability (reversal) in assay [6] (H69AR cells + 2 uM doxorubicin) was 5.26% (inactive). In addition, the figures for the inhibition in assay [7] and in assay [8] were -2.93% (inactive) and -5.9% (inactive), respectively.
Regarding `COc1ccc(CCNS(=O)(=O)c2ccc3oc(C(=O)O)c(C)c3c2)cc1OC`, the viability was 109% in assay [1]; 109% (inactive) in assay [3]; 112% (inactive) in assay [4]; 88.7% (inactive) in assay [5]; 91.2% in assay [6] (setting [9]); 88.7% in assay [6] (setting [10]). Besides, the Her2 level in assay [2] is 92% (inactive). Also, the differential viability (reversal) in assay [6] (H69AR cells + 2 uM doxorubicin) is -2.46% (inactive). In addition, the inhibition was 0.78% (inactive) in assay [7] and 1.15% (inactive) in assay [8].
Consider `O=C(CCC(=O)N(c1cccc(F)c1)C(C(=O)NC1CCCC1)c1ccncc1)Nc1cccnc1` (stereo not given), for which the viability was 100% in assay [1]; 100% (inactive) in assay [3]; 97.1% (inactive) in assay [4]; 91.7% (inactive) in assay [5]; 95.8% in assay [6] (setting [9]); 91.7% in assay [6] (setting [10]). In assay [2], the Her2 level was 95.5% (inactive). Moreover, the differential viability (reversal) in assay [6] (H69AR cells + 2 uM doxorubicin) was -4.02% (inactive). Also, the inhibition is -0.8% (inactive) in assay [7] and 2.74% (inactive) in assay [8].
In the case of `COc1cccc(C(=O)OCn2nnc3ccccc3c2=O)c1`, the viability in assay [1] is 88%; in assay [3] it was 88% (inactive); in assay [4], 108% (inactive); in assay [5], 114% (inactive); in assay [6] (setting [9]), 109%; in assay [6] (setting [10]), 114%. The Her2 level in assay [2] is 92.5% (inactive). Moreover, the differential viability (reversal) in assay [6] (H69AR cells + 2 uM doxorubicin) was 4.58% (inactive). The inhibition in assay [7] is -0.13% (inactive); in assay [8], 16.5% (inactive).
In the case of `CCOC(=O)c1cnn(-c2cc(C)nc3c(-c4ccccc4)c(C)nn23)c1N`, the viability was 120% in assay [1]; 120% (inactive) in assay [3]; 84.2% (inactive) in assay [4]; 89.4% (inactive) in assay [5]; 73.7% in assay [6] (setting [9]); 89.4% in assay [6] (setting [10]). In addition, the Her2 level in assay [2] is 89% (inactive). For the same molecule, in assay [6] (H69AR cells + 2 uM doxorubicin), the differential viability (reversal) was 15.7% (inactive). Besides, the inhibition was -3.77% (inactive) in assay [7] and -5.56% (inactive) in assay [8].
For the molecule `COc1cccc(Oc2ccc(N)cn2)c1`, the viability in assay [1] was 87%; in assay [3], 87% (inactive); in assay [4], 109% (inactive); in assay [5], 88.1% (inactive); in assay [6] (setting [9]) it was 84.4%; in assay [6] (setting [10]) it was 88.1%. For the same molecule, the Her2 level in assay [2] is 106% (inactive). For the same molecule, in assay [6] (H69AR cells + 2 uM doxorubicin), the differential viability (reversal) was 3.66% (inactive). For the same molecule, the inhibition was -2.37% (inactive) in assay [7] and -4.43% (inactive) in assay [8].
For the molecule `COC(=O)c1oc2ccc(Br)cc2c1NC(=O)CN1CCN(C)CC1`, the viability in assay [1] was 92.5%; in assay [3], 92.5% (inactive); in assay [4] it was 101% (inactive); in assay [5], 96.6% (inactive); in assay [6] (setting [9]), 80.3%; in assay [6] (setting [10]) it was 96.6%. Moreover, in assay [2], the Her2 level is 100% (inactive). In addition, in assay [6] (H69AR cells + 2 uM doxorubicin), the differential viability (reversal) was 16.2% (inactive). The inhibition in assay [7] is 1.18% (inactive); in assay [8], 0.55% (inactive).
As to `O=C(NCc1cccnc1)c1ccc(=O)oc1`, the viability in assay [1] was 89.5%; in assay [3] it was 89.5% (inactive); in assay [4], 106% (inactive); in assay [5], 83.4% (inactive); in assay [6] (setting [9]) it was 88.3%; in assay [6] (setting [10]), 83.4%. The Her2 level in assay [2] is 90% (inactive). Further, the differential viability (reversal) in assay [6] (H69AR cells + 2 uM doxorubicin) is -4.97% (inactive). Also, the inhibition in assay [7] was -5.81% (inactive); in assay [8] it was -5.33% (inactive).
As for `CC1CN(C(=O)c2cc3cc(Cl)cc(Cl)c3oc2=O)CC(C)O1` (stereo not given), the viability was 83.5% in assay [1]; 83.5% (inactive) in assay [3]; 96.8% (inactive) in assay [4]; 92.4% (inactive) in assay [5]; 87.7% in assay [6] (setting [9]); 92.4% in assay [6] (setting [10]). The Her2 level in assay [2] was 102% (inactive). Also, in assay [6] (H69AR cells + 2 uM doxorubicin), the differential viability (reversal) is 4.73% (inactive). Also, the inhibition in assay [7] was -3.47% (inactive); in assay [8], 23.8% (inactive).
